High-throughput results deposited in PubChem BioAssay by several laboratories.
HKDC1 inh – HKDC1 (human) hexokinase inhibition; 340,000 tested, 0.16% active; inhibition, % at 20 µM; Q2TB90; recombinant HKDC1, G6PDH/diaphorase resazurin coupled fluorescence;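 active = inhibition above about 35% when tested at 20 µM, limit read from the data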
Target sequence (Q2TB90 whole entry, looked up): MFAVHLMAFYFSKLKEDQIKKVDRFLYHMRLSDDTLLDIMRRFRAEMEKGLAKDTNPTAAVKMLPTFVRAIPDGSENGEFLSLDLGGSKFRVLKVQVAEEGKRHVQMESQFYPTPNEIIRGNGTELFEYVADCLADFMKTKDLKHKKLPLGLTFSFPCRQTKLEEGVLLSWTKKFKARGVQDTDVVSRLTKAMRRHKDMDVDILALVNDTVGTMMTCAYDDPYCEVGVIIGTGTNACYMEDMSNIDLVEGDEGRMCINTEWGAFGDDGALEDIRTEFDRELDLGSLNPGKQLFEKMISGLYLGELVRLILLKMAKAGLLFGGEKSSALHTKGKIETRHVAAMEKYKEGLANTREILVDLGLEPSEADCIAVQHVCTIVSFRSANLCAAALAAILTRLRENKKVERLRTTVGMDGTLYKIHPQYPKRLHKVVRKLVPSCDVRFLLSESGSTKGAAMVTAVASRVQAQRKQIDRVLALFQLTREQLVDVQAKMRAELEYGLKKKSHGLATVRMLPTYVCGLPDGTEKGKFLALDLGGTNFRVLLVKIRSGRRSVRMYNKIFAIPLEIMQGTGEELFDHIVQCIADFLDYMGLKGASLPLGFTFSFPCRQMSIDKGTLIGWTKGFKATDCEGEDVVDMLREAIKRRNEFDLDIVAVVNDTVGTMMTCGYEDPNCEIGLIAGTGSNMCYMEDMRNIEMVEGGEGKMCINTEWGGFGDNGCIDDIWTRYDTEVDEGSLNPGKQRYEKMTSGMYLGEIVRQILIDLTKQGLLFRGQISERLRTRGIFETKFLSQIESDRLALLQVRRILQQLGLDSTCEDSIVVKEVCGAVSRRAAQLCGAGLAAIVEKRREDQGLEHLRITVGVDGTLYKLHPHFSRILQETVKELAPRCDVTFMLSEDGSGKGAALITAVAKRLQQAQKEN
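test system = in-house recombinant HK5 (HKDC1) enzyme | amount = HKDC1 at 5 µg/mL | control set = DMSO-enzyme wells negative, buffer-substituted wells positive | compound = one dose of 20 µM, 1% DMSO | schedule = reaction time 90 min, room temperature, protected from light | technique = resorufin fluorescence at 613 nm | reagent = glucose with 1 mM ATP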
PfG6PD inh – PfG6PD (Plasmodium falciparum) enzyme inhibition. PfGluPho enzyme, NADPH resazurin-diaphorase fluorescence. inhibition, % at 20 µM. 350,000 tested, 0.78% active;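 active = inhibition reaching at least a set limit at 20 µM in the primary screen, cut at about 59% in these data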
EP2 mod – modulators of human EP2 prostaglandin E2 receptor; EP2-expressing cells, cAMP HTRF FRET, PGE2 co-stimulation; induction, % at 25 µM; 260,000 tested, 0.83% active; AID 940;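 active = compounds whose cAMP rise, as percent of the full-agonist control response, exceeds 60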;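 also: rat C6 glioma line stably carrying human EP2 under a CMV promoter; the protocol text gives 20 µM as final concentration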
TbHK1 inh – blocks Trypanosoma brucei hexokinase 1 activity. recombinant TbHK1, G6PDH-coupled NADH A340. inhibition, % at 10 µM. 220,000 tested, 0.11% active. AID 1430;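 active = inhibition of 50% or more in the single-dose primary screen; inactive = inhibition below 50%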
PHOSPHO1 inh – inhibitors of human PHOSPHO1 phosphatase; Q8TCT1; recombinant PHOSPHO1, absorbance phosphatase assay; inhibition, % at 13.3 µM; 290,000 tested, 1.1% active; in the data active = inhibition above about 60%
PGE2 EP2 inh – blocks the human prostaglandin E2 receptor EP2; 260,000 tested, 0.52% active; AID 1422; P43116; C6 glioma cells expressing human EP2, cAMP TR-FRET; cells stimulated with saturating PGE2; inhibition, % at 25 µM;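 active = percent inhibition above 40 after rounding to a whole number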;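 also: rat C6 glioma host cells with rolipram phosphodiesterase inhibitor present; the protocol text gives 20 µM as final concentration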
Numbers stand for hits; n = inactive; x = not tested or not shown. The list is not random: actives were taken first. Their share in the collection is about 2.5%.

SMILES	HKDC1 inh	PfG6PD inh	EP2 mod	TbHK1 inh	PHOSPHO1 inh	PGE2 EP2 inh
Cc1cc(C)c2[nH]c(=O)c(CN(CCCN3CCOCC3)C(=O)Nc3ccc(F)cc3)cc2c1	x	x	n	x	x	n
COc1cc(C(=O)CSc2nnc(-c3ccc(O)cc3)n2CC2CCCO2)ccc1NC(C)=O (stereo not drawn)	n	n	n	n	79.2	n
COc1cccc(OC)c1NC(=O)C1CCCN1C(=O)Nc1ccccc1C (stereo not drawn)	x	x	n	x	x	n
CC(C)(C)NC(=O)C12CCC(C)(c3nc4ccccc4nc31)C2(C)C (stereo not drawn)	n	n	64	n	n	n
CCCSc1nc2c(c(=O)[nH]c(=O)n2C)n1C	n	n	n	n	n	n
Cc1cc(-n2c(C)cc(C(=O)CSc3ccc4c(c3)OCCO4)c2C)no1	n	n	n	n	71.1	n
COC(=O)Cc1c(C)nc2nc(NCc3ccc(Cl)cc3)[nH]n2c1=O	n	n	n	n	80.2	x
O=C(O)c1c(Cl)c(Cl)c(Cl)c(Cl)c1C(=O)Nc1ccc2cn[nH]c2c1	x	x	n	x	x	57.8
CNC(=O)C(Sc1nc(C)nc2c1oc1ccccc12)C(C)=O (stereo not drawn)	n	n	n	n	88	n
COc1cc(OC)c(C2SCCCS2)cc1OC	n	n	n	n	n	n
O=C(N/N=C/c1c[nH]c2ccc(Br)cc12)c1ccn(Cc2ccc(Cl)cc2)n1	n	n	n	n	62	x
CCc1nn(C)c(-c2n[nH]c(=S)n2N)c1Cl	n	n	n	n	62.0	n
Cn1ccc(C(=O)Nc2sc3c(c2C(N)=O)CCCCC3)n1	n	n	x	x	n	x
COc1ccc(-n2c(-c3ccc(Br)cc3)c[n+]3c2CCC3)cc1	n	n	n	n	n	n
Cc1cc(SC(C)C(=O)NCC(=O)Nc2ccc(F)c(F)c2F)nc2ccccc12 (stereo not drawn)	n	n	n	n	n	n
CCc1ccc2[nH]c(=O)c(CN(CCN(C)C)C(=O)Nc3ccccc3F)cc2c1	x	x	n	x	x	n
CCc1ccccc1N1CC(O)=C(c2nc3ccccc3c(=O)[nH]2)C1=N	x	x	n	x	x	n
COc1ccccc1CN(Cc1nc2ccccc2c(=O)[nH]1)S(=O)(=O)c1ccc(C)cc1	n	n	61	n	n	n
c1csc(-c2nn3c(Cn4nnc5ccccc54)nnc3s2)c1	n	n	n	n	n	n
CCOC(=O)c1c(NC(=O)COC)sc2c1CCC2	x	x	83.0	x	x	n
CCCNC(=O)c1ccc(Cl)c(S(=O)(=O)N2CCOCC2)c1	x	x	n	x	x	n
C=C(C)Cn1c(N2CCN(c3ccc(OC)cc3)CC2)nc2c1c(=O)n(C)c(=O)n2C	n	n	n	n	n	n
CCCc1nn(CC(=O)N2CCOCC2)c(=O)c2cc3ccsc3n12	x	x	n	x	x	x
CN1CCN(c2ccc3nc(-c4ccc5nc(-c6ccc(O)cc6)[nH]c5c4)[nH]c3c2)CC1	x	x	n	x	x	49
COc1ccc(OCCCC(=O)Nc2cccc(C(C)=O)c2)cc1	n	n	n	n	n	51
SMILES	HKDC1 inh	PfG6PD inh	EP2 mod	TbHK1 inh	PHOSPHO1 inh	PGE2 EP2 inh
Cn1cc([N+](=O)[O-])c(C(=O)Nc2ccc(-c3nc4ccccc4[nH]3)cc2)n1	n	n	n	n	n	n
CCn1c(SCC(=O)c2cc(C)n(CC3CCCO3)c2C)nc2ccccc21 (stereo not drawn)	n	n	n	n	73	n
C/C(=N/Nc1nc(-c2ccc(Cl)cc2)cs1)c1cccs1	n	n	n	n	92.4	n
Clc1ccc(CNCCCSc2ncccn2)cc1Cl	n	n	x	x	n	x
COCCCn1c(Cc2ccccc2)nnc1SCC(N)=O	x	x	n	x	x	n
Cc1ccc(NC(=O)N2CCN(C(=O)C3CCCO3)CC2)cc1 (stereo not drawn)	n	n	x	x	n	x
COc1ccc(C)cc1NC(=O)CSc1nnc2c(C)cc3cc(C)c(C)cc3n12	x	x	n	x	x	n
Cc1ccc(/C=N/c2sc3c(c2C#N)CCCCC3)o1	n	n	n	n	61.0	n
CCN1C(=O)c2cccc3c(NC(=O)C(C)(C)C)ccc1c23	n	n	n	n	n	50
CCCC(=O)Nc1nc(-c2ccc(OC)cc2)cs1	n	n	n	n	n	n
CCc1cc(-c2n[nH]c(=S)n2N)n(C)n1	n	n	n	n	n	n
N/C(=N/O)c1cn([C@H]2O[C@@H](CO)[C@H](O)[C@H]2O)c2ncnc(NO)c12	x	x	n	x	x	47.0
